Molecules are shown by their SMILES.

For 19 compounds, IC50, EC50 and CC50 results are on record in ChEMBL document CHEMBL4270618, “Synthesis and biological evaluation of a library of hybrid derivatives as inhibitors of influenza virus PA-PB1 interaction” (Eur J Med Chem, 2018).

In data set [1] the target is PA/PB1 (Influenza A virus (A/Puerto Rico/8/1934(H1N1)), UniProt P03431+P03433). Put plainly: Inhibition of Influenza A virus A/PR/8/34 (H1N1) 6His-tagged PA (239 to 716 residues)/GST-tagged PB1 (1 to 25 residues) interaction expressed in Escherichia coli incubated overnight by ELISA. An outline of the steps:
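Wells coated with 400 ng E. coli-expressed 6His-PA(239–716) for 3 h at 37 °C, then blocked with 2% BSA/PBS for 1 h. 200 ng GST-PB1(1–25), or GST control, in serum-free DMEM added with compound or DMSO, overnight at room temperature. Bound protein detected with HRP-anti-GST and TMB, OD450. DMSO = 100% interaction. IC50 as mean ± SD, ≥3 experiments in duplicate.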

For another data set, the system named is Influenza A virus. Put plainly: Antiviral activity against Influenza A virus A/PR/8/34 (H1N1) infected in MDCK cells measured after 2 days by plaque reduction assay. In kind it is functional, organism-based. The following applies: A/Puerto Rico/8/1934(H1N1), 48 h. The procedure, abridged: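 MDCK monolayers infected with PR8 (H1N1, Cambridge lineage) at 40 PFU/well for 1 h at 37 °C with compound at various concentrations, in DMEM with 1 µg/mL TPCK-trypsin and 0.14% BSA. Overlay of the same medium with 1.2% Avicel plus compound. After 2 days, fixed with 4% formaldehyde, stained with 0.1% toluidine blue, plaques counted. DMSO mean = 100%. EC50 reported as mean ± SD, ≥3 independent experiments in duplicate.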

Data set [2] in a line: Cytotoxicity against MDCK cells assessed as decrease in cell viability after 48 hrs by MTT assay. It counts as cell-based, Canis lupus familiaris. The conditions noted are these: dog. The procedure, abridged: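 MDCK at 5×10^3 cells/well with 2-fold serial dilutions from 250 µM, or DMSO, for 48 h. MTT (5 mg/mL stock in PBS) added for 4 h at 37 °C, then solubilising solution for 3 h at 37 °C. Absorbance read at 620 nm against DMSO = 100%. CC50 as mean ± SD, ≥3 experiments in duplicate.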
A general note: Tetrazolium assays rely on reduction of a dye to a coloured formazan, in cell work by metabolically active cells.

A short description of data set [3]: Cytotoxicity against HEK293T cells assessed as decrease in cell viability after 24 hrs by MTT assay. In kind it is cell-based, HEK-293T. The conditions noted are these: human. The procedure, abridged: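 HEK 293T at 2×10^4 cells/well with 2-fold serial dilutions from 250 µM, or DMSO, for 24 h. MTT (5 mg/mL stock in PBS) added for 4 h at 37 °C, then solubilised for 3 h at 37 °C. Absorbance read at 620 nm, DMSO wells = 100% viability. CC50 as mean ± SD, ≥3 independent experiments in duplicate.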

Data set [4] has as its target PA/PB1 (Influenza A virus (A/Puerto Rico/8/1934(H1N1)), UniProt P03431+P03433). Briefly: Inhibition of Influenza A virus A/PR/8/34 (H1N1) PA-PB1 interaction expressed in HEK293T cells assessed as decrease in RNA polymerase activity incubated for 24 hrs by minireplicon based luciferase reporter gene assay. It counts as cell-based. An outline of the steps: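 HEK 293T (2×10^5/well) transfected 24 h after seeding, by calcium phosphate, with PR8 PB1, PB2, PA and NP plasmids (100 ng each), a PolI firefly-luciferase minireplicon (50 ng) and SV40-Renilla (50 ng) for normalisation. Compound or DMSO present during transfection; medium renewed at 4 h with compound. Dual luciferase read at 24 h. EC50 as mean ± SD, ≥3 experiments in duplicate.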
On the technique in general: Replicon systems follow genome replication, usually without infectious particles.

Usually IC50 stands for the concentration needed to halve the response being measured. The low end stands for greater potency, the high end for weaker potency. For orientation: EC50 means the concentration that produces a half-maximal response. A word on the CC50: it is the concentration that lowers cell viability or growth by half. The compound `CC[C@H](C)[C@H](NC(=O)CSc1nc(-c2ccccc2)cc(-c2ccc(C)cc2)c1C#N)C(=O)OC` yielded an IC50 in data set [1] of 36 µM. Further, the EC50 was 39 µM in the data set on Influenza A virus and 53 µM in data set [4]. The CC50 at 48 h in data set [2] was above 250 µM. Moreover, the CC50 at 24 h in data set [3] worked out at 229 µM.

Regarding `COC(=O)C[C@H](NC(=O)[C@@H](NC(=O)CSc1nc(-c2ccccc2)cc(-c2ccc(C)cc2)c1C#N)C(C)C)C(=O)OC`, in data set [1], half-maximal inhibition (IC50) was put at 143 µM. Besides, the results for the half-maximal effective concentration (EC50) (in the data set with Influenza A virus; in data set [4]) were 49 µM and 59 µM, respectively. Further, the CC50 at 48 h in data set [2] is above 250 µM. Also, the CC50 at 24 h in data set [3] is above 250 µM.

In data set [1], `CSCC[C@H](N)C(=O)N[C@@H](CC(=O)O)C(=O)N[C@H](C(=O)N[C@@H](CC(N)=O)C(=O)N1CCC[C@H]1C(=O)N[C@H](C(=O)N[C@@H](CC(C)C)C(=O)N[C@@H](CC(C)C)C(=O)N[C@@H](Cc1ccccc1)C(=O)N[C@@H](CC(C)C)C(=O)N[C@@H](CCCCN)C(=O)N[C@H](C(=O)N1CCC[C@H]1C(=O)N[C@@H](C)C(=O)N[C@@H](CCC(N)=O)C(=O)N[C@@H](Cc1ccc(O)cc1)C(=O)NCC(=O)N[C@@H](CCCNC(=N)N)C(=O)N[C@@H](CCCCN)C(=O)N[C@@H](CCCCN)C(=O)N[C@@H](CCCNC(=N)N)C(=O)N[C@@H](CCCNC(=N)N)C(=O)N[C@@H](CCC(N)=O)C(=O)N[C@@H](CCCNC(=N)N)C(=O)N[C@@H](CCCNC(=N)N)C(=O)N[C@@H](CCCNC(=N)N)C(=O)N1CCC[C@H]1C(=O)N1CCC[C@H]1C(=O)O)C(C)C)[C@@H](C)O)C(C)C` showed an IC50 of 31.7 µM. Also, the EC50 with Influenza A virus stood at 49.7 µM; in data set [4], 15.5 µM. Further, the CC50 at 48 h in data set [2] is above 250 µM. Also, in data set [3], the CC50 at 24 h was above 250 µM.

For `COC(=O)[C@H](CCCNC(=N)N)NC(=O)CSc1nc(-c2ccccc2)cc(-c2ccc(C)cc2)c1C#N`, half-maximal inhibition in data set [1] (IC50) required 48 µM. The compound also returned an EC50 in the data set with Influenza A virus above 100 µM. In addition, in data set [2], the CC50 at 48 h was above 250 µM.

`Cc1cccc(NC(=O)CSc2nc(-c3ccccc3)cc(-c3ccccc3)c2C#N)c1`: the CC50 at 48 h in data set [2] was above 250 µM. The CC50 at 24 h in data set [3] is above 250 µM. In addition, the EC50 in data set [4] was found to be 86.6 µM.

`Cc1ccc(-c2cc(-c3ccccc3)nc(SCC(N)=O)c2C#N)cc1` gave an IC50 in data set [1] of 102 µM. Further, the EC50 is 41 µM with Influenza A virus and 65 µM in data set [4]. Moreover, in data set [2], the CC50 at 48 h is above 250 µM. In addition, in data set [3], the CC50 at 24 h is 218 µM.

With `COC(=O)[C@H](CC(C)C)NC(=O)CSc1nc(-c2ccccc2)cc(-c2ccc(C)cc2)c1C#N`, inhibition in data set [1] was half-maximal at 149 µM (IC50). For the same compound, the EC50 in the data set with Influenza A virus was determined as 97 µM. Further, in data set [2], the CC50 at 48 h amounted to 215 µM.

In turn, `CCC(CC)O[C@@H]1C=C(C(=O)O)C[C@H](N)[C@H]1NC(C)=O` [OSELTAMIVIR CARBOXYLATE] came in with an EC50 in the data set on Influenza A virus of 0.015 µM. The 50% cytotoxic concentration (CC50) at 48 h in data set [2] was above 250 µM. Moreover, the CC50 at 24 h in data set [3] was above 250 µM.

Take `NC(=O)c1ncn([C@@H]2O[C@H](CO)[C@@H](O)[C@H]2O)n1` [RIBAVIRIN]: in data set [2], the CC50 at 48 h is above 250 µM. Besides, the CC50 at 24 h in data set [3] is above 250 µM. The EC50 in data set [4] is 23.8 µM.

As to `COC(=O)CC[C@H](NC(=O)CSc1nc(-c2ccccc2)cc(-c2ccc(C)cc2)c1C#N)C(=O)OC`, inhibition in data set [1] was half-maximal at 187 µM (IC50). In the data set on Influenza A virus, this compound displayed an EC50 above 100 µM. The CC50 at 48 h in data set [2] is above 250 µM.

Turning to `COC(=O)[C@H](Cc1cnc[nH]1)NC(=O)CSc1nc(-c2ccccc2)cc(-c2ccc(C)cc2)c1C#N`, the IC50 in data set [1] is 32 µM. This compound displayed an EC50 in the data set with Influenza A virus of 80 µM. The CC50 at 48 h in data set [2] came out at 152 µM.

In the case of `Cc1ccc(-c2cc(-c3ccccc3)nc(SCC(=O)O)c2C#N)cc1`, the IC50 in data set [1] amounted to 56 µM. The EC50 in the data set on Influenza A virus stood at 65 µM; in data set [4], 43 µM. Moreover, the CC50 at 48 h in data set [2] is above 250 µM. Moreover, the CC50 at 24 h in data set [3] was found to be 218 µM.

In data set [1], `Cc1ccc(-c2cc(-c3ccccc3)nc(SCC(=O)N[C@H](C(=O)N[C@@H](CC(=O)O)C(=O)O)C(C)C)c2C#N)cc1` showed a concentration for half-maximal inhibition (IC50) of 77 µM. In the data set with Influenza A virus, this compound registered an EC50 of 100 µM. Besides, in data set [2], the CC50 at 48 h is above 250 µM.

`COC(=O)[C@H](Cc1ccc(O)cc1)NC(=O)CSc1nc(-c2ccccc2)cc(-c2ccc(C)cc2)c1C#N` showed an IC50 in data set [1] of 18 µM. Further, in the data set with Influenza A virus, the EC50 is above 100 µM. The CC50 at 48 h in data set [2] is above 250 µM.

In the case of `COC(=O)C[C@H](NC(=O)[C@@H](NC(=O)CSc1nc(-c2ccccc2)cc(-c2ccc(C)cc2)c1C#N)C(C)C)C(=O)N[C@@H](CCSC)C(=O)OC`, in data set [1], the midpoint of inhibition, the IC50, lay at 68 µM. Moreover, the EC50 in the data set with Influenza A virus was above 100 µM. Further, the CC50 at 48 h in data set [2] is above 250 µM.

`COC(=O)[C@@H](NC(=O)CSc1nc(-c2ccccc2)cc(-c2ccc(C)cc2)c1C#N)C(C)C` yielded an IC50 in data set [1] of 167 µM. Besides, the EC50 in the data set on Influenza A virus came out at 52 µM; in data set [4] it was 41 µM. For the same compound, the CC50 at 48 h in data set [2] was 210 µM. The CC50 at 24 h in data set [3] is above 250 µM.

`COC(=O)[C@H](Cc1ccccc1)NC(=O)CSc1nc(-c2ccccc2)cc(-c2ccc(C)cc2)c1C#N`: the IC50 in data set [1] is above 200 µM. For the same compound, it took 68 µM to reach a half-maximal effect in the data set on Influenza A virus (EC50). In addition, the CC50 at 48 h in data set [2] came to 240 µM.

With `Cc1ccc(-c2cc(-c3ccccc3)nc(SCNC(=O)OC(C)(C)C)c2C#N)cc1`, in data set [1], the IC50 was above 200 µM. Besides, the EC50 with Influenza A virus was above 100 µM. In addition, the CC50 at 48 h in data set [2] is above 250 µM.

Compound `Cc1ccc(-c2cc(-c3ccccc3)nc(SCC(=O)N[C@H](C(=O)O)C(C)C)c2C#N)cc1` registered an IC50 in data set [1] of 76 µM. Also, the results for the concentration giving a half-maximal response (EC50) (with Influenza A virus; in data set [4]) were 50 µM and 77 µM, respectively. Further, the CC50 at 48 h in data set [2] is above 250 µM. For the same compound, in data set [3], the CC50 at 24 h turned out to be 250 µM.
